# ChEMBL document CHEMBL1146374, “Clubbed triazoles: a novel approach to antitubercular drugs” (Eur J Med Chem, 2007)
# What was measured:
# [1] = test system: Mycobacterium tuberculosis; assay: Growth inhibition of Mycobacterium tuberculosis H37Rv at 6.25 ug/ml by Microplate Alamar Blue Assay; assay type: functional; settings: read-out: GI
# Procedure, shortened: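 Primary single-concentration screen against M. tuberculosis H37Rv (ATCC 27294) in BACTEC 12B medium by MABA broth microdilution, read as % inhibition. Compounds that fluoresce were tested in the BACTEC 460 radiometric system. More than 95% inhibition was the activity cutoff.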
# [2] = test system: Mycobacterium tuberculosis; assay: (§1) Antituberculosis activity against Mycobacterium tuberculosis H37Rv by Microplate Alamar Blue Assay; assay type: functional
# Procedure, shortened: (§2)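 MIC against M. tuberculosis H37Rv (ATCC 27294) in BACTEC 12B medium by broth microdilution (MABA). Primary actives were retested at lower concentrations. MIC is the lowest concentration giving a […] fluorescence reduction versus controls. Fluorescent compounds were run in the BACTEC 460 radiometric system. Rifampin was the reference.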
# [3] = test system: Mycobacterium tuberculosis; assay: as §1; assay type: functional; procedure, shortened: as §2; remark: listed apart in the source
# [4] = Cytotoxicity against Vero-C1008 cells at 6.25 to 50 ug/ml; assay type: cell-based; settings: chlorocebus sabaeus
# Procedure, shortened: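 Vero-C-1008 cells were exposed to compounds at several concentrations across 6.25–50 µg/ml. Cytotoxicity was read out by neutral red uptake.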
# [5] = test system: Pseudomonas aeruginosa; assay: Antibacterial activity against Pseudomonas aeruginosa at 50 to 100 uM after 24 hrs by well diffusion method; assay type: functional
# Procedure, shortened: (§3)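 Agar well diffusion: nutrient agar plates with 10 mm wells cut by sterile cork borer; 24-h subcultured bacteria swabbed onto the plates from nutrient broth. Compounds were dissolved in chloroform and added to wells at […]. Gentamycin served as the standard antibiotic.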
# [6] = test system: Escherichia coli; assay: Antibacterial activity against Escherichia coli at 50 to 100 uM after 24 hrs by well diffusion method; assay type: functional; procedure, shortened: as §3
# [7] = test system: Salmonella typhi; assay: Antibacterial activity against Salmonella typhi at 50 to 100 uM after 24 hrs by well diffusion method; assay type: functional, Salmonella enterica subsp. enterica serovar Typhi
# Procedure, shortened: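 Agar well diffusion on nutrient agar plates; wells cut with a 10 mm sterile cork borer. Plates swabbed with 24-h subcultured bacteria from nutrient broth. Compounds dissolved in chloroform and added to wells at a range of concentrations. Gentamycin was the standard.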
# [8] = test system: Staphylococcus aureus; assay: Antibacterial activity against Staphylococcus aureus at 50 to 100 uM after 24 hrs by well diffusion method; assay type: functional; procedure, shortened: as §3
Compound,inhibition of growth at 6.25 µg/mL [1] [%],MIC [2] [µg/mL],MIC [3] [µM],Activity [4],zone of inhibition [5] [mm],zone of inhibition [6] [mm],Inhibition [7] [%],zone of inhibition [8] [mm],inhibition [5] [%],inhibition [6] [%],inhibition ([7]; Salmonella enterica subsp. enterica serovar Typhi) [%],inhibition [8] [%]
CC(=O)Nc1nc(Cc2nnc(SCC(=O)N/N=C/c3ccccc3)n2NC(=O)c2ccccc2)cs1,96,< 6.25,1.56,Non-toxic,,,,,,,,
Nn1c(S)nnc1CSc1nnc(Cc2csc(NC(=O)CCl)n2)n1NC(=O)c1ccccc1,,< 6.25,,Non-toxic,10,10,14,12,,,,
O=C(CCl)Nc1nc(Cc2nnc(S)n2NC(=O)c2ccccc2)cs1,,< 6.25,,Non-toxic,20,18,14,20,,,,
CC(=O)NNC(=O)CSc1nnc(Cc2csc(NCCC(=O)O)n2)n1NC(=O)c1ccccc1,,< 6.25,,Non-toxic,,,,,,,,
N#CCSc1nnc(Cc2csc(NCCC(=O)O)n2)n1NC(=O)c1ccccc1,,< 6.25,,Non-toxic,24,20,20,26,,,,
CC(=O)Nc1nc(Cc2nnc(S)n2NC(=O)c2ccccc2)cs1,,< 6.25,,Non-toxic,16,20,16,16,,,,
O=C(CSc1nnc(Cc2csc(NC(=O)c3ccccc3)n2)n1NC(=O)c1ccccc1)NNC(=O)c1ccccc1,,< 6.25,,Non-toxic,,,,,,,,
O=C(CCl)Nc1nc(Cc2nnc(SCSc3nnc(Cc4csc(NC(=O)CCl)n4)n3NC(=O)c3ccccc3)n2NC(=O)c2ccccc2)cs1,,< 6.25,,Non-toxic,22,20,16,22,,,,
CC(=O)Nc1nc(Cc2nnc(SCC(=O)NNC(=O)CCl)n2NC(=O)c2ccccc2)cs1,,< 6.25,,Non-toxic,,,,,,,,
CC(=O)NNC(=O)CSc1nnc(Cc2csc(NC(=O)c3ccccc3)n2)n1NC(=O)c1ccccc1,,< 6.25,,Non-toxic,,,,,,,,
O=C(CCl)NNC(=O)CSc1nnc(Cc2csc(NC(=O)CCl)n2)n1NC(=O)c1ccccc1,,< 6.25,,Non-toxic,,,,,,,,
CC(=O)NNC(=O)CSc1nnc(Cc2csc(NC(=O)CCl)n2)n1NC(=O)c1ccccc1,,< 6.25,,Non-toxic,10,14,14,24,,,,
O=C(Nc1nc(Cc2nnc(SCSc3nnc(Cc4csc(NC(=O)c5ccccc5)n4)n3NC(=O)c3ccccc3)n2NC(=O)c2ccccc2)cs1)c1ccccc1,,< 6.25,,Non-toxic,24,16,12,11,,,,
O=C(O)CCNc1nc(Cc2nnc(SCC(=O)NNC(=O)CCl)n2NC(=O)c2ccccc2)cs1,,< 6.25,,Non-toxic,,,,,,,,
Nn1c(S)nnc1CSc1nnc(Cc2csc(NCCC(=O)O)n2)n1NC(=O)c1ccccc1,,< 6.25,,Non-toxic,11,18,12,14,,,,
O=C(O)CCNc1nc(Cc2nnc(SCSc3nnc(Cc4csc(NCCC(=O)O)n4)n3NC(=O)c3ccccc3)n2NC(=O)c2ccccc2)cs1,,< 6.25,,Non-toxic,16,10,12,18,,,,
O=C(CSc1nnc(Cc2csc(NC(=O)CCl)n2)n1NC(=O)c1ccccc1)NNC(=O)c1ccccc1,,< 6.25,,Non-toxic,,,,,,,,
Nn1c(S)nnc1CSc1nnc(Cc2csc(NC(=O)c3ccccc3)n2)n1NC(=O)c1ccccc1,,< 6.25,,Non-toxic,18,18,14,12,,,,
GENTAMICIN,,,,,,,,,35,31,30,34
O=C(CSc1nnc(Cc2csc(NC(=O)CCl)n2)n1NC(=O)c1ccccc1)N/N=C/c1ccccc1,98,< 6.25,0.78,Non-toxic,,,,,,,,
